Data on 27 compounds can be found in PubChem BioAssay.

The source made the active and inactive calls.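 How the source made its calls, unless noted: active means current rise at least 3 SD above the untreated control mean in each of two repeat wells; inactive means the rest.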

Assay [1] in a line: nonspecific flux increase, KCNQ1-free cells – parental CHO cells, counter-screen for KCNQ1 potentiator project (AID 493006;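 active means duplicate-averaged activation above buffer control mean plus 5 SD of those controls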;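 on activation: fluorescence ratio of max minus min over baseline after K+ and Tl+ depolarization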). The settings on record: parental CHO-K1 cells, FluxOR thallium flux, at 10 µM; active compounds read high. The method, boiled down:
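Material: parental CHO-K1 cells, FluxOR dye-loaded; Also added: Potassium/thallium depolarization pulse; Schedule: overnight 37 °C plating, 90 min dye, 20 min dark compound; Signal: kinetic FluxOR fluorescence, 10 s baseline, 110 s after stimulus.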
On the technique in general: The purpose of a counterscreen is to sort out artefacts and off-target activity.

Assay [2] addresses Potassium voltage-gated channel subfamily KQT member 1 (Homo sapiens) (UniProt P51787). As to the kind of experiment: enhancement of KCNQ1 channel thallium flux – FluxOR thallium flux, CHO cells, duplicates, confirmation (AID 493007;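 active means potentiation averaged over duplicate wells exceeding buffer-only control mean by more than 3 SD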;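 on outcome: cells depolarized by a potassium plus thallium sulfate stimulus after compound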). The settings on record: KCNQ1 cell line, FluxOR thallium flux fluorescence, at 10 µM; active compounds read high, % of reference activator effect, buffer zero. In outline:
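System: KCNQ1-expressing CHO cell line; technique: kinetic thallium influx fluorescence with FluxOR dye, 10 s baseline, 110 s post-stimulus; timing: dye 90 min then compound 20 min, both at room temperature; controls: buffer-only wells as 0% and R-L3 activator as 100%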

For assay [3], the target named is Potassium voltage-gated channel subfamily KQT member 2 (Rattus norvegicus) (UniProt O88943). As to the kind of experiment: KCNQ2 thallium flux enhancement – KCNQ2-CHO-K1 cells, selectivity assay for KCNQ1 potentiator project (AID 493009;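 active means mean duplicate potentiation above the buffer control mean plus 5 SD of buffer wells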;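 further: assay conditions were tuned for KCNQ1 rather than KCNQ2 modulators; signal is max minus min fluorescence divided by baseline after thallium stimulus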). Conditions: FluxOR thallium flux fluorescence, at 10 µM; active compounds read high, scaled: buffer 0, activator control 100.
Sequence of Potassium voltage-gated channel subfamily KQT member 2 (Rattus norvegicus) (O88943 whole entry, looked up): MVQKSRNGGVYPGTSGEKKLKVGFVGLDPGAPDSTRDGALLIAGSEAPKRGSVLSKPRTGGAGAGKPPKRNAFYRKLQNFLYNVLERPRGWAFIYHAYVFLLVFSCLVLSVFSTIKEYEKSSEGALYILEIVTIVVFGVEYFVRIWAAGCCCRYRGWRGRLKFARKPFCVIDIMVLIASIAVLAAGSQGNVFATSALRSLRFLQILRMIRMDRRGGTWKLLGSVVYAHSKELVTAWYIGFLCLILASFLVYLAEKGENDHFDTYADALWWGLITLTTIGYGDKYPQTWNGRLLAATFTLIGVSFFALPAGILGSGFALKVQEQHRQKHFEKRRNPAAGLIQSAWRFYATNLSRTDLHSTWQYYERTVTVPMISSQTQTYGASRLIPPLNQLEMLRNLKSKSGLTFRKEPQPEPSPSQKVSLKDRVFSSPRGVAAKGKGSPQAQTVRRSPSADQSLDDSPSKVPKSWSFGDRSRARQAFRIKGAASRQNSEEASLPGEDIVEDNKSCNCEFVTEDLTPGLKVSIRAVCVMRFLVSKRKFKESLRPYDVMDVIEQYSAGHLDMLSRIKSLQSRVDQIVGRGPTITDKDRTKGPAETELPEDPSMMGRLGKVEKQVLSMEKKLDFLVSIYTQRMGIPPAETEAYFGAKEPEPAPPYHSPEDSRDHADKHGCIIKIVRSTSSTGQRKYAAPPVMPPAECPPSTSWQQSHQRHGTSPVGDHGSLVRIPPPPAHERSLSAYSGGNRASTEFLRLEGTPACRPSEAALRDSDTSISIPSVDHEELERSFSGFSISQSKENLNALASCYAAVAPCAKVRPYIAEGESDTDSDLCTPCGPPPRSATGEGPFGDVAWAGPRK
The target in assay [4] is Potassium voltage-gated channel subfamily KQT member 1 (Homo sapiens) (UniProt P51787). The assay is described as follows: KCNQ1 activators by electrophysiology – IonWorks patch clamp, KCNQ1-CHO cells, orthogonal assay for KCNQ1 potentiator project, confirmation (AID 493184). Conditions: automated patch clamp current, at 10 µM; active compounds read high. In outline: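 Test system: KCNQ1-expressing CHO cells. Medium: pH 7.4 external bath. Probe or stimulus: voltage step from -90 mV holding to +40 mV, 2,000 ms. Compound: 10 µM final, single point. Detection: automated perforated-patch electrophysiology. Read-out: percent current increase versus pre-compound level. Repeats: two replicates.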
Sequence of Potassium voltage-gated channel subfamily KQT member 1 (Homo sapiens) (P51787 whole entry, looked up): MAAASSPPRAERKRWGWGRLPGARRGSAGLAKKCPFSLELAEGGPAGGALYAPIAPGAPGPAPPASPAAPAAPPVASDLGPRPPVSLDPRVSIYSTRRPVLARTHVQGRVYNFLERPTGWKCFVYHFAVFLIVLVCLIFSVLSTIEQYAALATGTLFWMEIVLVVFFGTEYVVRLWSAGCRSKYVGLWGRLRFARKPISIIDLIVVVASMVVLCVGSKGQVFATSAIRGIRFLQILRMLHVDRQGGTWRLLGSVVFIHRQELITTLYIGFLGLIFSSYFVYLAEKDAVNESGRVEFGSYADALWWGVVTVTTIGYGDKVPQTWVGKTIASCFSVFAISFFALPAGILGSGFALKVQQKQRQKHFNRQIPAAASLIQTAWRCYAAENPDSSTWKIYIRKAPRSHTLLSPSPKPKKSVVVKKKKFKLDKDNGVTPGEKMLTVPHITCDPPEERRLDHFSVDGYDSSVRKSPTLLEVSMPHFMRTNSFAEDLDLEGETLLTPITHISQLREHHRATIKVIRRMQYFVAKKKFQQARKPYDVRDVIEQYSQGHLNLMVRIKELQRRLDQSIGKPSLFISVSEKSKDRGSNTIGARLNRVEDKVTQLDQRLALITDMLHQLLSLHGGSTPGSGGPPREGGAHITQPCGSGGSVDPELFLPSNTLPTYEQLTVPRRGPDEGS
A general note: The patch-clamp technique gives a direct electrical read-out from membranes.

As for `O=C(Nc1ccccc1)C1=C(c2ccccc2)S(=O)(=O)CCS1(=O)=O`, the result in assay [1], in assay [2], in assay [3] and in assay [4] was inactive.

Turning to `Cc1cc(Cl)ccc1OCC(=O)NNC(=O)C1CCCO1` (stereo not drawn), the result in assay [1], in assay [2], in assay [3] and in assay [4] was inactive.

On to `CC1CCN(C(=S)NC(=O)c2ccccc2)CC1`, for which the outcome in assay [1], in assay [2] and in assay [4] was inactive. The potentiation in assay [3] was 150% (active).

For the compound `COc1ccc(CCN(C)C(=O)CSc2nnc(-c3ccco3)o2)cc1OC`, the outcome in assay [1], in assay [2], in assay [3] and in assay [4] was inactive.

For `N=c1ncn(Cc2ccccc2)c2nc(SCCOc3ccccc3)[nH]c12`, the outcome in assay [1], in assay [2], in assay [3] and in assay [4] was inactive.

`Cc1ccc(C)c(NC(=S)NNC(=O)c2cc3c(s2)CCC(C)C3)c1` (stereo not drawn): the activation in assay [1] was 192% (active). Besides, the potentiation in assay [2] was 48.5% (active); in assay [3] it was 237% (active). In assay [4], the result was inactive.

For the compound `COc1ccccc1C(=O)NNC(=O)C(=O)NC(C)(C)C`, the activation in assay [1] was 185% (active). The potentiation was 68% (active) in assay [2] and 246% (active) in assay [3]. In addition, the result in assay [4] was inactive.

Take `Cc1ccc(-n2c(C)cc(/C=N/NC(=O)CC3(C)OCCO3)c2C)c(C)c1`: the outcome in assay [1], in assay [2], in assay [3] and in assay [4] was inactive.

`O=C(C1CCCCC1)N1CCCC(c2nc3c(nnn3Cc3ccccc3)c(=O)[nH]2)C1` (stereo not drawn): the result in assay [1], in assay [2], in assay [3] and in assay [4] was inactive.

In the case of `COc1ccc(C(=O)CC(=O)C(=O)Nc2ccc(C)c(Cl)c2)cc1`, in assay [1], the activation was 138% (active). For the same compound, the potentiation in assay [2] is 26% (active). In addition, the result in assay [3] and in assay [4] was inactive.

For the compound `Cc1cc(C(c2cc(C)c(N)c(C)c2)c2ccco2)cc(C)c1N`, in assay [1], the activation is 189% (active). Moreover, the potentiation was 138% (active) in assay [2] and 224% (active) in assay [3]. Further, the result in assay [4] was inactive.

As for `O=S(=O)(Nc1ccccc1Cl)c1ccc(NS(=O)(=O)c2cccs2)cc1`, the outcome in assay [1], in assay [3] and in assay [4] was inactive. Moreover, in assay [2], the potentiation is 26.5% (active).

For `Cc1ccc2cccnc2c1NC(=S)NC(=O)c1ccccc1`, the result in assay [1], in assay [2], in assay [3] and in assay [4] was inactive.

Consider `Cn1c(=S)[nH]c2scc(-c3cccs3)c2c1=O`, for which, in assay [1], the activation is 524% (active). Also, the potentiation in assay [2] is 218% (active); in assay [3], 500% (active). Further, the result in assay [4] was inactive.

For `COC(=O)c1ccccc1NC(=O)Cn1c(=O)n(Cc2ccccc2)c(=O)c2c(C)c(C)sc21`, the outcome in assay [1], in assay [2], in assay [3] and in assay [4] was inactive.

With `CCSC(=S)c1c(C)[nH]n(-c2ccccc2)c1=O`, in assay [1], the activation was 164% (active). The potentiation in assay [2] is 30% (active); in assay [3], 184% (active). Besides, in assay [4], the outcome was inactive.

`Cc1ccc(C)c(NC(=S)N(Cc2ccco2)C(C)c2cccs2)c1` (stereo not drawn): the outcome in assay [1], in assay [2], in assay [3] and in assay [4] was inactive.

As to `O=C(NC(=S)NC1CCCCC1)c1ccc(F)cc1`, the result in assay [1], in assay [2], in assay [3] and in assay [4] was inactive.

As for `CC(=O)c1c(-c2ccccc2)c2cc([N+](=O)[O-])ccc2[nH]c1=O`, the result in assay [1], in assay [2], in assay [3] and in assay [4] was inactive.

Consider `O=C(CCN1CCCCCC1)Nc1ccc(F)cc1`, for which the result in assay [1], in assay [2], in assay [3] and in assay [4] was inactive.

Take `CC1CN(S(=O)(=O)c2ccc(Cl)c(C(F)(F)F)c2)CC(C)O1` (stereo not drawn): the outcome in assay [1], in assay [2], in assay [3] and in assay [4] was inactive.

Turning to `CCN(CC)CCn1c(OC)cc(=O)[nH]c1=O`, the result in assay [1], in assay [2], in assay [3] and in assay [4] was inactive.

Consider `Fc1ccc(-c2csc(NC(=S)Nc3ccccc3)n2)cc1`, for which, in assay [1], the activation is 153% (active). Further, the values for the potentiation in assay [2] and in assay [3] were 52.5% (active) and 154% (active), respectively. Besides, the outcome in assay [4] was inactive.

Regarding `C=CCn1sc(=N)c(C#N)c1N`, in assay [1], the activation was 528% (active). The potentiation in assay [2] was 195% (active); in assay [3] it was 492% (active). Further, in assay [4], the result was inactive.

In the case of `FC(F)Sc1nc2ccccc2[nH]1`, the activation in assay [1] was 154% (active). Also, the result in assay [2], in assay [3] and in assay [4] was inactive.

Turning to `O=C(COc1ccc(Cl)cc1)NNC(=O)C(=O)NC1CCCCC1`, the result in assay [1], in assay [2] and in assay [4] was inactive. For the same compound, the potentiation in assay [3] is 158% (active).

Take `COc1ccc(CCN2CC(C(=O)Nc3ccc4c(c3)OCO4)CC2=O)cc1OC` (stereo not drawn): the activation in assay [1] is 156% (active). In addition, the potentiation was 21% (active) in assay [2] and 158% (active) in assay [3]. In addition, the result in assay [4] was inactive.
